Results taken from publication PMC7254033 (Saudi Journal of Biological Sciences, 2019).
Converted amounts (≈) assume the structure as drawn. Marks after values point to notes of the source that are not given here.

Columns and labels:
[1] = system: Candida albicans NR-29450; assay: Anti-yeast activity, CLSI M27-A3 microdilution MIC; assay type: cell-based; details: NR29450, 48 h, read-out: Antifungal activity Minimal Inhibitory Concentrations, C. albicans
Outline: (§1)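 Broth microdilution per CLSI M27-A3 in RPMI 1640 with two-fold serial dilutions over ten concentrations, alongside fluconazole reference dilutions. Strains were kept on agar slopes at 4 °C and subcultured for 48 h before each run. Inoculum was standardized at 2.50 × 10^3 cells/mL, with a blank sterility column. Plates were incubated 48 h at 37 °C. MIC was the lowest concentration with no visible turbidity. Tested in triplicate.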

[2] = DPPH radical scavenging activity; details: 30 mins in the dark, absorbance at 517 nm
Outline: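 DPPH was made up at 0.02% in methanol ([…]), stored closed away from light and heat. Serial dilutions of test compound were mixed with the DPPH solution to eight final two-fold concentrations, with ascorbic acid treated identically as positive control. Mixtures stood 30 min in the dark at room temperature. Absorbance at 517 nm was read against blank. % scavenging = (Ao − As)/Ao × 100, and IC50 was deduced from it. Triplicate.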

[3] = system: Candida krusei ATCC 6258; assay: Anti-yeast activity, CLSI M27-A3 microdilution MIC; assay type: cell-based; details: for Antifungal activity, folds less than fuconazole: strain not given, fits C. krusei of Table 3
Outline: as §1

[4] = system: Candida glabrata isolate; assay: Anti-yeast activity, CLSI M27-A3 microdilution MIC; assay type: cell-based; details: 48 h, 37 °C
Outline: as §1

[5] = system: zymosan stimulated human whole blood phagocytes; assay: Oxidative burst assay; assay type: cell-based; details: read-out: ROS Inhibition (IC50 µg/mL)
Outline: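 Diluted human whole blood phagocytes were stimulated with zymosan and intracellular ROS measured by luminol-enhanced chemiluminescence. Test compound was given at three concentrations (1, 10 and 100), with ibuprofen as standard anti-inflammatory drug. IC50 was derived.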

Row | Structure (SMILES) | MIC [1] [µg/mL] | DPPH radical scavenging activity IC50 [2] | other results
1 | CC1(C)CC[C@]2(C(=O)O)CC[C@]3(C)C(=CC[C@@H]4[C@@]5(C)CC[C@H](O)C(C)(C)[C@@H]5CC[C@]43C)[C@@H]2C1 [Compound 5, oleanolic acid] | 500 (≈ 1090 µM) | ˃1000 µg/mL | 
2 | C=C(C)[C@@H]1CC[C@]2(C)CC[C@]3(C)[C@H](CC[C@@H]4[C@@]5(C)CC[C@H](O)C(C)(C)[C@@H]5CC[C@]43C)[C@@H]12 [Compound 7, lupeol] | 500 (≈ 1170 µM) | ˃1000 µg/mL | Antifungal activity, folds less than fuconazole [3]: 5 folds
3 | C=C(C)[C@@H]1CC[C@]2(C(=O)O)CC[C@]3(C)[C@H](CC[C@@H]4[C@@]5(C)CC[C@H](O)C(C)(C)[C@@H]5CC[C@]43C)[C@@H]12 [Compound 8, betulinic acid] | 500 (≈ 1090 µM) | ˃1000 µg/mL | Antifungal activity, folds less than fuconazole [3]: 5 folds
4 | C=C(C)[C@@H]1CC[C@]2(C)CC[C@]3(C)[C@H](CC[C@@H]4[C@@]5(C)CCC(=O)C(C)(C)[C@@H]5CC[C@]43C)[C@@H]12 [Compound 10, lupenone] | 500 (≈ 1180 µM) | ˃1000 µg/mL | 
5 | OC(Cn1cncn1)(Cn1cncn1)c1ccc(F)cc1F [Fluconazol, fluconazole, reference compound] |  |  | Antifungal activity Minimal Inhibitory Concentrations, C. glabrata [4]: 50 µg/mL; Antifungal activity Minimal Inhibitory Concentrations, C. krusei ([3]; 48 h, 37 °C): 50 µg/mL
6 | CC(C)Cc1ccc(C(C)C(=O)O)cc1 (centres unmarked) [Ibuprofen] |  |  | IC50 [5]: 11.2 ± 1.9 µg/mL (≈ 54.3 µM)
7 | O=C1O[C@H]([C@@H](O)CO)C(O)=C1O [Vitamin C, ascorbic acid, reference compound] |  | 3.343 ± 0.271^a µg/mL | 
